Assay [1] concerns Rattus norvegicus. Kind of assay: In vivo biological activity on the blood pressure of the anesthetized rat. In kind it is functional.
Assay [2] is filed under the species Oryctolagus cuniculus. Briefly: In vitro biological activity on rabbit aorta strip. In kind it is functional. Summed up:
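Isolated rabbit aorta strips under 2 g tension, adjusted during a 60–90-min equilibration, with bath fluid changed every 10–15 min. Peptides added to the tissue bath, concentrations stated as final bath concentrations. Contractile responses recorded with force-displacement transducers.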

Turning to `CNCC(=O)N[C@@H](CCCN=C(N)N)C(=O)N[C@H](C(=O)N[C@@H](Cc1ccccc1)C(=O)N[C@H](C(=O)N[C@@H](Cc1c[nH]cn1)C(=O)N1CCC[C@H]1C(=O)N[C@@H](Cc1ccccc1)C(=O)O)C(C)C)C(C)C`, the figures for the Activity in assay [1] and in assay [2] were 8.1% and 9.8%, respectively.

These data come from ChEMBL document CHEMBL1122757, “Angiotensin II: dependence of hormone affinity on the electronegativity of a single side chain” (1984).
